Reference: ChEMBL document CHEMBL4257448, “Deciphering the origins of molecular toxicity of combretastatin A4 and its glycoconjugates: interactions with major drug transporters and their safety profiles in vitro and in vivo” (Medchemcomm, 2017)

How the values were obtained:
HT-29 = assay: Cytotoxicity against human HT-29 cells assessed as reduction in cell viability after 72 hrs by MTT assay; format: functional, cell-based; conditions: HT-29, 72 h
Summary of the method: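 HT29 cells were cultured in RPMI-1640 with glutamine and 10% FBS, seeded at 2000–7500 cells/well, and exposed for 72 h to drug in DMSO (final DMSO <0.1%). MTT was added at 0.83 mg mL−1 final and incubated overnight, then cells were lysed in SDS/HCl and read at 570 nm. Survival was expressed as percent of drug-free control; five replicate wells.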

[1] = Toxicity in ip dosed DBA/2 mouse assessed as reduction in 15% body weight administered as daily dose for 3 days; format: organism-based; conditions: in vivo
Summary of the method: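 Adult male DBA/2 mice were dosed i.p. at 10 mL kg−1, with 5 per group. Controls (n = 8) received saline. MTD was the dose allowing 15% median body-weight loss with no toxic deaths or marked change in general signs within 3 days.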

[2] = target: T1, Organic anion transporter 3 (Homo sapiens, UniProt Q8TCC7); assay: Inhibition of human OAT3 expressed in HEK293 cells assessed as 6-CF uptake after 5 mins by fluorescence assay; format: cell-based; conditions: for inhibition (INH): human, hek293, 5 min
T1 sequence (Q8TCC7 whole entry): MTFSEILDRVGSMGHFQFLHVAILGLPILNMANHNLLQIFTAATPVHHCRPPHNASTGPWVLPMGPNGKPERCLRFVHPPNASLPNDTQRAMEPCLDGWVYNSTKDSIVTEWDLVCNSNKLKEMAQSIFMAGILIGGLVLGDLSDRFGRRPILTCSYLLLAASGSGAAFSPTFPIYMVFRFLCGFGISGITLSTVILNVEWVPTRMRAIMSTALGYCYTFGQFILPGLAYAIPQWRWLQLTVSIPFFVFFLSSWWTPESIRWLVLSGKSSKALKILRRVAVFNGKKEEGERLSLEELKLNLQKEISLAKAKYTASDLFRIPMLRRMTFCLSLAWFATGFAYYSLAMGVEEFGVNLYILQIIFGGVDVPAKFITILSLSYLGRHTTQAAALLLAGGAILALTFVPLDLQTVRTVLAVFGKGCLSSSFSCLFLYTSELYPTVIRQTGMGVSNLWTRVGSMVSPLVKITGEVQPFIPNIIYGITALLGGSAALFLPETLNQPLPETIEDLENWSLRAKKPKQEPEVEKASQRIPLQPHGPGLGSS
Summary of the method: (§1)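 Stably transfected HEK293 cells (human OAT1, OAT3, OCT1, OCT2, OATP1B3, OATP2B1) and mock cells were assayed 16 h after seeding in HEPES uptake buffer, pH 7.2, with fluorescent probe ± compound. Incubation was 5 min for OAT1/3 and OATPs, and 10 min for OCT1/2. Reference inhibitors were probenecid (OATs), quinine (OCTs) and rifampicin (OATPs). Uptake was stopped with ice-cold PBS and cells were lysed in Tris/Triton. Fluorescence was normalised to BCA protein; triplicates, repeated 2–3 times.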

[3] = Cytotoxicity against HEK293FT cells assessed as reduction in cell viability up to 20 uM; format: cell-based; conditions: human
[4] = target: T2, Solute carrier family 22 member 6 (Homo sapiens, UniProt Q4U2R8); assay: Inhibition of human OAT1 expressed in HEK293 cells assessed as 6-CF uptake after 5 mins by fluorescence assay; format: cell-based; conditions: for inhibition (INH): human, hek293, 5 min; summary of the method: as §1
T2 sequence (Q4U2R8 whole entry): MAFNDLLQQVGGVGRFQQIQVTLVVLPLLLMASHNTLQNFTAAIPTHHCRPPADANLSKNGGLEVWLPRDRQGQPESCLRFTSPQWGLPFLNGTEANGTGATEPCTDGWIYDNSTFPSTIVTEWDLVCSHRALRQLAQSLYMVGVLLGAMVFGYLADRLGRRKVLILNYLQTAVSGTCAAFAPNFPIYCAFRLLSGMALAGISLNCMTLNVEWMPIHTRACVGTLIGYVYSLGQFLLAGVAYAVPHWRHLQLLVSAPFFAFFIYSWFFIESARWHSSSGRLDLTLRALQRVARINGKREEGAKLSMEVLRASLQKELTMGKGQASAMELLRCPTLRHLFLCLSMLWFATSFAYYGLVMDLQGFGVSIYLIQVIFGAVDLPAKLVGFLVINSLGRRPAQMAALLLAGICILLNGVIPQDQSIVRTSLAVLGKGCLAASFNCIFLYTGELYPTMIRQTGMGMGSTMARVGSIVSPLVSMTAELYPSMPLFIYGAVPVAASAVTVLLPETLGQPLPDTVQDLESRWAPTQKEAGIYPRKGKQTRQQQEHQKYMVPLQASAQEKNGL

[5] = target: T3, Solute carrier organic anion transporter family member 1B3 (Homo sapiens, UniProt Q9NPD5); assay: Inhibition of human OATP1B3 expressed in HEK293 cells assessed as FMTX uptake after 5 mins by fluorescence assay; format: cell-based; conditions: for inhibition (INH): human, hek293, 5 min; summary of the method: as §1
T3 sequence (Q9NPD5 whole entry): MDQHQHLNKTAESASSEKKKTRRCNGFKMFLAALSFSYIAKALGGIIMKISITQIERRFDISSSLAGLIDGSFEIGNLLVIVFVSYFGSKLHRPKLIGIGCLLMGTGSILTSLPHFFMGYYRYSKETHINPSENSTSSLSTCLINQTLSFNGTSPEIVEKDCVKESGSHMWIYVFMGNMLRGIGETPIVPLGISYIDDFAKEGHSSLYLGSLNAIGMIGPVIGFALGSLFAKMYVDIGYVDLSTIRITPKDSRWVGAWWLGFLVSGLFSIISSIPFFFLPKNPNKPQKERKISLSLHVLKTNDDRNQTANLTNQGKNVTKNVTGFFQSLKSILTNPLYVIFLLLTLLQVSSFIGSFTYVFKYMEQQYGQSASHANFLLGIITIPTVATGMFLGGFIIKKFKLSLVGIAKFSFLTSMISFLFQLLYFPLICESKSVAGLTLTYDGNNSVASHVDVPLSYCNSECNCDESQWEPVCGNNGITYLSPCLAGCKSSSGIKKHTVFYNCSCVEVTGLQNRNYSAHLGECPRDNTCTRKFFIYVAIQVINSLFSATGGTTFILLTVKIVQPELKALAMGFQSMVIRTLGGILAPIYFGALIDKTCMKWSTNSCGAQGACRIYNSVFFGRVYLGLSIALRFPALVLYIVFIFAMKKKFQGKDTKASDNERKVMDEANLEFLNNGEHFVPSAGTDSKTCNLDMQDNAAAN

Compound | IC50 (HT-29) [µM] | MTD at 72 h [1] [mg/kg] | IC50 [2] [µM] | inhibition (INH) [2] | Activity [3] | IC50 [4] [µM] | inhibition (INH) [4] | IC50 [5] [µM] | inhibition (INH) [5]
COc1ccc(/C=C\c2cc(OC)c(OC)c(OC)c2)cc1O [COMBRETASTATIN A4] | 0.72 | 25 | 16.4 | Dose-dependent effect | Toxic | 41.4 | Dose-dependent effect | 195 | Dose-dependent effect
COc1ccc(/C=C\c2cc(OC)c(OC)c(OC)c2)cc1O[C@@H]1O[C@H](CO)[C@@H](O)[C@H](O)[C@H]1O | 6.91 | 400 | > 200 | Dose-dependent effect | Toxic | > 200 | Dose-dependent effect | > 200 | Dose-dependent effect
